Published values collected from several papers.
SP140: SP140 (Homo sapiens, UniProt Q13342)
ANKK1: Ankyrin repeat and protein kinase domain-containing protein 1 (ANKK1, Homo sapiens, UniProt Q8NFD2)

SMILES | target | assay | test system | conditions | measurement | result
Cc1cc2c(cc1N1C(=O)c3cccc4c(Cl)ccc(c34)C1=O)n(C)c(=O)n2C | SP140 | thermal stability, DSF |  | 10 µM | ΔTm | -0.9 °C
Oc1ccc(-c2nc(-c3ccncc3)c(-c3ccc(F)cc3)[nH]2)cc1 | SP140 | thermal stability, DSF |  | 10 µM | ΔTm | 0.36 °C
Cc1ccc(S(=O)(=O)Nc2ccc(-n3nc(C(F)(F)F)cc3C(F)(F)F)cc2)cc1 | Calcium release-activated calcium channel protein 1 (Rattus norvegicus, UniProt Q5M848) | ion current, inhibitor, patch clamp | RBL-2H3 | 3 µM | remaining activity | 60%
CCCOc1ccc(OC)c(F)c1C(=O)c1ccc(C(=O)N[C@@H]2CNC[C@H]2NC(=O)c2ccc3[nH]ncc3c2)cc1 | Serine/threonine-protein kinase Sgk2 (SGK2, Homo sapiens, UniProt Q9HBY8) | enzyme activity, inhibitor |  | 0.5 µM | remaining activity | 16%
OCc1cc(C(O)CNCCCCCCOCCCCc2ccccc2)ccc1O (stereo not shown) | C-X-C chemokine receptor type 4 (CXCR4, Homo sapiens, UniProt P61073) | calcium signal, antagonist | U87.CD4.CXCR4 | 0.8 µM | inhibition | 9%
Cc1cnc(Nc2ccc(OCCN3CCCC3)cc2)nc1Nc1cccc(S(=O)(=O)NC(C)(C)C)c1 | SP140 | thermal stability, DSF |  | 10 µM | ΔTm | -0.01 °C
CN(C)C1CCN(CC#Cc2nn(C3CCCC3)c3nc(NCc4ccccc4)ncc23)C1 (stereo not shown) | Proto-oncogene tyrosine-protein kinase Src (SRC, Homo sapiens, UniProt P12931) | enzyme activity, inhibitor, FRET |  | 0.1 µM | inhibition | -1%
Cc1ccc(C(=O)Nc2ccc(CN3CCN(C)CC3)c(C(F)(F)F)c2)cc1C#Cc1cnc2cccnn12 | ANKK1 | cell-free assay |  | 23.5 nM | remaining signal | 56%
Nc1ncnc2occ(-c3ccc(NC(=O)Nc4cc(C(F)(F)F)ccc4F)cc3)c12 | ANKK1 | cell-free assay |  | 20 µM | remaining signal | 3.6%
Oc1c(Br)cc(Oc2ccc(Br)cc2Br)cc1Br | Sulfotransferase 1E1 (SULT1E1, Homo sapiens, UniProt P49888) | enzyme activity, substrate |  |  | Km | 4.23 µM
